The record followed here is ChEMBL document CHEMBL3227917, “Structure-activity relationships of dimeric Catharanthus alkaloids. 2. Experimental antitumor activities of N-substituted deacetylvinblastine amide (vindesine) sulfates” (J Med Chem, 1979).

Series [1] is described as follows: Antitumor activity against mouse Gardner lymphosarcoma allografted in C3H mouse assessed as tumor growth inhibition at 0.10 mg/kg, ip administered daily for 8 to 10 days. It counts as functional. As to conditions: route intraperitoneal, read-out: TGI. The procedure, abridged:
(§1)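 Gardner lymphosarcoma in C3H mice; sulfate salts unless noted, given ip daily for 8–10 days, treatment starting 8 days after tumor implantation. Tumor growth inhibition scored as –, 0–25%; +, 26–50%; ++, 51–75%; +++, 76–100%; T, lethal to ≥5 of 10 animals per group. Average of one or more tests.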

A short description of series [2]: Antitumor activity against mouse Gardner lymphosarcoma allografted in C3H mouse assessed as tumor growth inhibition at 0.05 mg/kg, ip administered daily for 8 to 10 days. It counts as functional. The following applies: route intraperitoneal, read-out: TGI. The essentials:
as §1

Series [3] concerns Mus musculus. Briefly: Toxicity in C3H mouse allografted with mouse Gardner lymphosarcoma assessed as lethality at 0.40 mg/kg, ip administered daily for 8 to 10 days. It counts as organism-based. Also noted: dose 0.4 mg/kg, route intraperitoneal. The following applies: in vivo, 0.4 mg/kg. The procedure, abridged:
(§2)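 Tumor-bearing mice given sulfate salts ip daily for 8–10 days; values are the average of one or more tests. Toxic means lethal to ≥5 of 10 animals per group.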

The subject of series [4] is Mus musculus. As to the kind of experiment: Toxicity in C3H mouse allografted with mouse Gardner lymphosarcoma assessed as lethality at 0.20 mg/kg, ip administered daily for 8 to 10 days. It counts as organism-based. More on the design: dose 0.2 mg/kg, route intraperitoneal. The following applies: in vivo, 0.2 mg/kg. The procedure, abridged: as §2
Series [5] is described as follows: Antitumor activity against mouse Gardner lymphosarcoma allografted in C3H mouse assessed as tumor growth inhibition at 0.30 mg/kg, ip administered daily for 8 to 10 days. The series is classed as functional. As to conditions: route intraperitoneal, read-out: TGI. The procedure, abridged:
as §1

Series [6] in a line: Antitumor activity against mouse Gardner lymphosarcoma allografted in C3H mouse assessed as tumor growth inhibition at 0.20 mg/kg, ip administered daily for 8 to 10 days. The series is classed as functional. The following applies: route intraperitoneal, read-out: TGI. The procedure, abridged:
as §1

The subject of series [7] is B16. Briefly: Antitumor activity against mouse B16 cells allografted in C57BL/6 mouse assessed as prolongation of host survival at 0.90 mg/kg, ip administered on days 1,5 and 9. The series is classed as functional. The following applies: route intraperitoneal. The procedure, abridged:
(§3)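 B16 melanoma cells (10⁶ inoculum) implanted ip in C57BL/6 mice; groups of 10. Sulfate salts unless noted, given ip on days 1, 5 and 9. Single test. Survival prolongation is expressed as percent versus controls, with survivors counted on day 60. Toxic means deaths of ≥5 of 10 animals before the first control death.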

The test system of series [8] is Mus musculus. As to the kind of experiment: Toxicity in C57BL/6 mouse allografted with mouse B16 cells assessed as animal death at 1.20 mg/kg, ip administered on days 1,5 and 9. It counts as organism-based. Also noted: dose 1.2 mg/kg, route intraperitoneal. The following applies: in vivo, 1.2 mg/kg. The procedure, abridged: as §3
Series [9] relates to B16. As to the kind of experiment: Antitumor activity against mouse B16 cells allografted in C57BL/6 mouse assessed as prolongation of host survival at 0.60 mg/kg, ip administered on days 1,5 and 9. It counts as functional. As to conditions: route intraperitoneal. The procedure, abridged: as §3
The nature of series [10]: Antitumor activity against mouse Gardner lymphosarcoma allografted in C3H mouse assessed as tumor growth inhibition at 0.40 mg/kg, ip administered daily for 8 to 10 days. It counts as functional. As to conditions: route intraperitoneal, read-out: TGI. The procedure, abridged:
as §1

In series [11] the test system is P388/VCR. As to the kind of experiment: Antitumor activity against mouse P388/VCR cells allografted in B6D2F1 mouse assessed as increase in host lifespan at 1.20 mg/kg, ip administered on days 1, 5 and 9. The series is classed as functional. The following applies: dose 1.2 mg/kg; route intraperitoneal. The procedure, abridged: (§4)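 P388/VCR leukemia in groups of 10 B6D2F1 mice, run at Lilly using the cell strain received from NCI. Sulfate salts given ip on days 1, 5 and 9. Read-out is percent increase in lifespan.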

Series [12] deals with CHO. As to the kind of experiment: Mitotic arrest in CHO cells assessed as increase in cell accumulation at 0.002 ug/ml. It counts as functional, Cricetulus griseus. The procedure, abridged: (§5)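 Chinese hamster ovary cells in tissue culture, scored for mitotic arrest as increase in cells in mitotic arrest over control: +++, 40–50%; ++, 15–40%; +, 10–15%; ±, 7–10%; –, 3–7%. Cytotoxicity noted separately.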

The subject of series [13] is P388/VCR. As to the kind of experiment: Antitumor activity against mouse P388/VCR cells allografted in B6D2F1 mouse assessed as increase in host lifespan at 0.60 mg/kg, ip administered on days 1, 5 and 9. It counts as functional. As to conditions: dose 0.6 mg/kg; route intraperitoneal. The procedure, abridged: as §4
In series [14] the test system is CHO. Briefly: Mitotic arrest in CHO cells assessed as increase in cell accumulation at 0.02 ug/ml. The series is classed as functional, Cricetulus griseus. The procedure, abridged:
as §5

Series [15] concerns CHO. As to the kind of experiment: Mitotic arrest in CHO cells assessed as increase in cell accumulation at 0.2 ug/ml. The series is classed as functional, Cricetulus griseus. The essentials: as §5
The test system of series [16] is P388/VCR. Briefly: Antitumor activity against mouse P388/VCR cells allografted in B6D2F1 mouse assessed as increase in host lifespan at 0.90 mg/kg, ip administered on days 1, 5 and 9. It counts as functional. The following applies: dose 0.9 mg/kg; route intraperitoneal. The procedure, abridged:
as §4

Series [17] concerns Mus musculus. Briefly: Toxicity in C3H mouse allografted with mouse Gardner lymphosarcoma assessed as lethality at 0.5 mg/kg, ip administered daily for 8 to 10 days. The series is classed as organism-based. Also noted: dose 0.5 mg/kg, route intraperitoneal. As to conditions: in vivo. The procedure, abridged:
as §2

Series [18] can be described thus: Antitumor activity against mouse P1534 cells allografted in DBA2 mouse assessed as tumor growth inhibition at 0.20 mg/kg, ip administered daily for 8 to 10 days. It counts as functional. As to conditions: route intraperitoneal, read-out: TGI. The essentials:
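P1534(J) leukemia implanted sc in DBA2 mice; sulfate salts dosed ip daily for 8–10 days. Growth inhibition scored –, 0–25%; +, 26–50%; ++, 51–75%; +++, 76–100%; T, lethal to ≥5 of 10 animals per group. Average of one or more tests.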

For the compound `C=CC(=O)OCCNC(=O)[C@@]1(O)[C@H](O)[C@]2(CC)C=CCN3CC[C@@]4(c5cc([C@@]6(C(=O)OC)C[C@@H]7CN(CCc8c6[nH]c6ccccc86)C[C@](O)(CC)C7)c(OC)cc5N(C)[C@@H]14)[C@@H]32`, the inhibition in vivo at 0.1 mg/kg in [1] is 76%. Also, the inhibition in vivo at 0.05 mg/kg in [2] turned out to be 51%. Further, the Activity entry in the series on Mus musculus [3] and in the series on Mus musculus [4] was “Toxic” each time.

For `CC[C@]1(O)C[C@H]2CN(CCc3c([nH]c4ccccc34)[C@@](C(=O)OC)(c3cc4c(cc3OC)N(C)[C@H]3[C@@](O)(C(=O)NCCS)[C@H](O)[C@]5(CC)C=CCN6CC[C@]43[C@@H]65)C2)C1.O=S(=O)(O)O`, in [5], the inhibition in vivo at 0.3 mg/kg came to 51%. Further, the inhibition in vivo at 0.2 mg/kg in [6] was determined as 26%. Moreover, the survival at 0.9 mg/kg with B16 [7] worked out at 141%. In addition, the inhibition in vivo at 0.1 mg/kg in series [1] was 0%. In the series with Mus musculus [8], the Activity result is “Toxic”. Moreover, the survival at 0.6 mg/kg in the series on B16 [9] was 170%. Moreover, the inhibition in vivo at 0.4 mg/kg in series [10] amounted to 76%.

Take `CC[C@]1(O)C[C@H]2CN(CCc3c([nH]c4ccccc34)[C@@](C(=O)OC)(c3cc4c(cc3OC)N(C)[C@H]3[C@@](O)(C(=O)NCCSC)[C@H](O)[C@]5(CC)C=CCN6CC[C@]43[C@@H]65)C2)C1.O=S(=O)(O)O`: the Activity with P388/VCR [11] is given as 6%; in the series with CHO [12], 3%; in the series on P388/VCR [13], 20%; in the series on CHO [14], 15%; in the series with CHO [15], 15%; with P388/VCR [16] it was 42%. For the same compound, the Activity result in the series on Mus musculus [3] and in the series on Mus musculus [8] was “Toxic” throughout. The inhibition in vivo at 0.2 mg/kg in series [6] was 0%. The survival at 0.9 mg/kg in the series with B16 [7] was 58%. The inhibition in vivo at 0.1 mg/kg in series [1] came to 0%. The survival at 0.6 mg/kg with B16 [9] worked out at 163%.

As for `CC[C@]1(O)C[C@H]2CN(CCc3c([nH]c4ccccc34)[C@@](C(=O)OC)(c3cc4c(cc3OC)N(C)[C@H]3[C@@](O)(C(=O)NCCCSC)[C@H](O)[C@]5(CC)C=CCN6CC[C@]43[C@@H]65)C2)C1.O=S(=O)(O)O`, in series [6], the inhibition in vivo at 0.2 mg/kg was determined as 0%. Besides, the survival at 0.9 mg/kg in the series on B16 [7] was 141%. The inhibition in vivo at 0.1 mg/kg in series [1] was 0%. Besides, the Activity result with Mus musculus [3] and in the series on Mus musculus [8] was “Toxic” each time. Besides, the survival at 0.6 mg/kg with B16 [9] came out at 101%.

Take `CC[C@]1(O)C[C@H]2CN(CCc3c([nH]c4ccccc34)[C@@](C(=O)OC)(c3cc4c(cc3OC)N(C)[C@H]3[C@@](O)(C(N)=O)[C@H](OC(C)=O)[C@]5(CC)C=CCN6CC[C@]43[C@@H]65)C2)C1.O=S(=O)(O)O`: the Activity in the series on CHO [12] is reported as 3%; in the series with CHO [14], 15%; in the series on CHO [15] it was 40%; with Mus musculus [17], “Toxic”.

Turning to `CC[C@]1(O)C[C@H]2CN(CCc3c([nH]c4ccccc34)[C@@](C(=O)OC)(c3cc4c(cc3OC)N(C)[C@H]3[C@@](O)(C(=O)NC)[C@H](OC(C)=O)[C@]5(CC)C=CCN6CC[C@]43[C@@H]65)C2)C1.O=S(=O)(O)O`, in the series with Mus musculus [17], the Activity result is “Toxic”. Further, in series [18], the inhibition in vivo at 0.2 mg/kg was determined as 51%.
